Test results taken from ChEMBL document CHEMBL1795206, “Selective non zinc binding inhibitors of MMP13” (Bioorg Med Chem Lett, 2011).

Assays:
[1] = Chemical stability of the compound assessed as half life at pH 4 to 10; format: physicochemical; conditions: buffer
[2] = Photolytic stability of the compound in phosphate buffer at pH 7 up to 4 hrs by LC-UV-MS analysis; format: physicochemical; conditions: pH 7, 4 h
[3] = Intrinsic clearance in human liver microsomes; format: ADME, Microsome
[4] = Volume of distribution at steady state in rat at 2 mg/kg, iv; format: ADME, organism-based; parameters: dose 2 mg/kg, route intravenous; conditions: in vivo, read-out: Vdss
Outline: (§1)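 Rats dosed intravenously at 2 mg/kg, n = 2 animals. Clearance is reported in ml/min/kg, half-life in h and steady-state volume of distribution in l/kg.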

[5] = Half life in rat at 2 mg/kg, iv; format: ADME, organism-based; parameters: dose 2 mg/kg, route intravenous; conditions: in vivo; outline: as §1
[6] = Intrinsic clearance in Sprague-Dawley rat hepatocytes measured per 10^6 cells; format: ADME, cell-based, Liver, Hepatocyte
[7] = Clearance in rat at 2 mg/kg, iv; format: ADME, organism-based; parameters: dose 2 mg/kg, route intravenous; conditions: in vivo; outline: as §1

SMILES	half-life [1]	Stability [2]	also measured
Cc1ccc(Oc2ccc(C(=O)NCc3ccncc3)cc2)cc1	> 41.7 days	–	–
O=C(NCc1ccncc1)c1ccc(Oc2ccccc2)cc1	> 41.7 days	Stable	–
O=C(NCc1ccncc1)c1ccc(OCc2ccccc2)cc1	> 41.7 days	Stable	–
O=C(NCc1ccncc1)c1ccc(Oc2ccc(C#C[C@]3(O)CN4CCC3CC4)cc2)cc1	> 41.7 days	Stable	–
Cc1ccc(Oc2ccc(C(=O)NCc3cccnc3)cc2)cc1	> 41.7 days	–	–
Cc1ccc(Oc2ccc(C(=O)NCc3ccccc3)cc2)cc1	> 41.7 days	–	–
COc1cccc(CNC(=O)c2ccc(Oc3ccc(C)cc3)cc2)c1	> 41.7 days	–	–
Cc1ccc(Oc2ccc(C(=O)N(C)Cc3ccncc3)cc2)cc1	> 41.7 days	–	–
Cc1ccc(Oc2ccc(C(=O)NCCc3ccncc3)cc2)cc1	> 41.7 days	–	–
Cc1ccc(Oc2ccc(C(=O)NCC3CCCCC3)cc2)cc1	> 41.7 days	–	–
Cc1ccc(Oc2ccc(C(=O)NCCO)cc2)cc1	> 41.7 days	–	–
Cc1ccc(Oc2ccc(C(=O)NCCCN(C)C)cc2)cc1	> 41.7 days	Stable	–
CNC(=O)c1ccc(Oc2ccc(C)cc2)cc1	> 41.7 days	Stable	–
COc1ccc(C(=O)NCc2ccncc2)cc1	> 41.7 days	Stable	–
O=C(NCc1ccncc1)c1ccc(-c2ccccc2)cc1	> 41.7 days	Stable	–
O=C(NCc1ccncc1)c1ccc(OCCc2ccccc2)cc1	> 41.7 days	Stable	–
O=C(NCc1ccncc1)c1ccc(Oc2ccc([N+](=O)[O-])cc2)cc1	> 41.7 days	Stable	–
COc1cc(Oc2ccc(C(=O)NCc3ccncc3)cc2)ccc1[N+](=O)[O-]	> 41.7 days	Stable	–
N#Cc1ccccc1Oc1ccc(C(=O)NCc2ccncc2)cc1	> 41.7 days	Stable	–
CNC(=O)c1ccc(Oc2ccc(C(=O)NCc3ccncc3)cc2)cc1	> 41.7 days	Stable	–
O=C(NCc1ccncc1)c1ccc(Oc2ccc(/C=C/C3=CN4CCC3CC4)cc2)cc1	> 41.7 days	Stable	–
O=C(NCc1ccncc1)c1ccc(Oc2ccc(C#C[C@@]3(O)CN4CCC3CC4)cc2)cc1	> 41.7 days	Stable	–
O=C(NCc1ccncn1)c1ccc(Oc2ccc(C#C[C@]3(O)CN4CCC3CC4)cc2)cc1	> 41.7 days	Stable	microsomal CLint [3]: < 2 µL/min/mg; Vd [4]: 2.4 L/kg; half-life [5]: 0.1 days; hepatocyte CLint [6]: 3 µL/min/1e6 cells; clearance [7]: 17 mL/min/kg
O=C(NCc1ccncn1)c1ccc(Oc2ccc(C#C[C@@]3(O)CN4CCC3CC4)cc2)cc1	> 41.7 days	Stable	–
O=C(NCc1ccncn1)c1ccc(Oc2ccc(CCC3(O)CN4CCC3CC4)cc2)cc1 (stereo not given)	> 41.7 days	Stable	–
O=C(NCc1ccncn1)c1ccc(Oc2ccc(/C=C/C3(O)CN4CCC3CC4)cc2)cc1 (stereo not given)	> 41.7 days	Stable	–
COC1(C#Cc2ccc(Oc3ccc(C(=O)NCc4ccncn4)cc3)cc2)CN2CCC1CC2 (stereo not given)	> 41.7 days	Stable	–
O=C(NCc1ccncn1)c1ccc(Oc2ccc(/C=C/C3=CN4CCC3CC4)cc2)cc1	> 41.7 days	Stable	–
O=C(NCc1ccncc1)c1ccc(Oc2ccc(C#CC3(O)CN4CCC3CC4)cc2)cc1 (racemic)	> 41.7 days	Stable	–
